# The source made the active and inactive calls. The calls are words filed in the database; no cut-off is given here.
# Tests used:
# [1] = target: T1, C-C chemokine receptor type 1 (Homo sapiens, UniProt P32246); assay: Displacement of [125I]MIP-1-alpha from human recombinant CCR1 expressed in HEK293 cells; assay type: cell-based
# T1 sequence (P32246 whole entry): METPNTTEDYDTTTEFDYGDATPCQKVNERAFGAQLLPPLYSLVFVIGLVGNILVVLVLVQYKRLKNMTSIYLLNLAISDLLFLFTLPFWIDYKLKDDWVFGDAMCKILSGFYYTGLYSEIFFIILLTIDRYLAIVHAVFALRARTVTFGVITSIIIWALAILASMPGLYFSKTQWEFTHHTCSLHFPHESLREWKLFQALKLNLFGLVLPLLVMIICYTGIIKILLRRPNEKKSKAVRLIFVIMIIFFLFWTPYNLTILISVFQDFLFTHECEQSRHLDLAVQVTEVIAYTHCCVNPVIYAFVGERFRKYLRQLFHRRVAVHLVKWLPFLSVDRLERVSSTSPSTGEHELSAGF
# Outline: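 Scintillation proximity binding in 384-well format. Membranes (50 µg/mL) were mixed with SPA beads (10 mg/mL) in buffer of 130 mM NaCl, 5 mM KCl, 1 mM MnCl₂, 50 mM Tris HCl pH 7.4 and 0.1% BSA. Varied compound concentrations added with [¹²⁵I]MIP-1α at 0.1 nM final. Plates spun, incubated 4 h, then counted.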
# [2] = Metabolic stability in rat liver microsomes assessed as compound remaining at 1 uM after 30 mins by LC/MS; assay type: ADME, Microsome; settings: read-out: Stability
# Outline: (§1)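 Compound at 1 µM incubated with rat or human liver microsomes (300 nM cytochrome P450) in phosphate buffer pH 7.4 with 1 mM NADPH for 30 min at 37 °C. Stopped with acetonitrile and centrifuged. Percent remaining at 30 min determined by LC/MS.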
# [3] = Metabolic stability in human liver microsomes assessed as compound remaining at 1 uM after 30 mins by LC/MS; assay type: ADME, Microsome; settings: read-out: Stability; outline: as §1
# [4] = (§2) AUC(0 to infinity) in Sprague-Dawley rat at 5 mg/kg, po; assay type: ADME, organism-based, Plasma; set-up: time infinity, dose 5 mg/kg, route oral; settings: Sprague-Dawley, plasma
# Outline: (§3)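 Male Sprague-Dawley rats, three to four per compound, given 5 mg/kg by oral gavage in 0.5% methyl cellulose, either singly or in a cassette. Serial blood drawn from an indwelling arterial cannula up to 6 or 24 h. Plasma proteins precipitated, and parent compound quantified by LC/MS/MS.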
# [5] = Cmax in Sprague-Dawley rat at 5 mg/kg, po; assay type: ADME, organism-based; set-up: dose 5 mg/kg, route oral; settings: in vivo; outline: as §3
# [6] = AUC(0 to 6 hrs) in Sprague-Dawley rat at 5 mg/kg, po; assay type: ADME, organism-based; set-up: time < 6 hr, dose 5 mg/kg, route oral; settings: plasma; outline: as §3
# Rattus norvegicus = assay: as §2; assay type: ADME, organism-based, Plasma; set-up: time infinity, dose 5 mg/kg, route oral; settings: in vivo; outline: as §3
# [7] = Oral bioavailability in Sprague-Dawley rat at 5 mg/kg; assay type: ADME, organism-based; settings: in vivo
# Outline: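 Oral dosing was 5 mg/kg by gavage in 0.5% methyl cellulose to male Sprague-Dawley rats (three to four), with a 1 mg/kg intravenous dose via indwelling catheter for comparison. Serial arterial-cannula blood sampling. Parent compound in protein-precipitated plasma measured by LC/MS/MS.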
# [8] = Half life in Sprague-Dawley rat at 5 mg/kg, po; assay type: ADME, organism-based; set-up: dose 5 mg/kg, route oral; settings: in vivo; outline: as §3
# [9] = target: T2, C-C chemokine receptor type 4 (Homo sapiens) (UniProt P51679); assay: Inhibition of CCR4
# T2 sequence (whole entry): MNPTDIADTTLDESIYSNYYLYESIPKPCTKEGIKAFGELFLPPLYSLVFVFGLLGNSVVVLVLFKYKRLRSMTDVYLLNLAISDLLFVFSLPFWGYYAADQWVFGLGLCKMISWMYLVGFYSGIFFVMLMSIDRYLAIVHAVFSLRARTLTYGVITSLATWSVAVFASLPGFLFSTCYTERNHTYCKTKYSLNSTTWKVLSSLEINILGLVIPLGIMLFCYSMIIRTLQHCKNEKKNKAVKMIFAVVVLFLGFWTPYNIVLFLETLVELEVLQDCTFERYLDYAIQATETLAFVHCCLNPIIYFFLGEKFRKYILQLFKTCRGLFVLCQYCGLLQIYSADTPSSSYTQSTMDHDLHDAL
# [10] = target: C-C chemokine receptor type 2 (Homo sapiens) (UniProt P41597); assay: Inhibition of CCR2b
# Chain of C-C chemokine receptor type 2 (Homo sapiens) (P41597 whole entry, looked up): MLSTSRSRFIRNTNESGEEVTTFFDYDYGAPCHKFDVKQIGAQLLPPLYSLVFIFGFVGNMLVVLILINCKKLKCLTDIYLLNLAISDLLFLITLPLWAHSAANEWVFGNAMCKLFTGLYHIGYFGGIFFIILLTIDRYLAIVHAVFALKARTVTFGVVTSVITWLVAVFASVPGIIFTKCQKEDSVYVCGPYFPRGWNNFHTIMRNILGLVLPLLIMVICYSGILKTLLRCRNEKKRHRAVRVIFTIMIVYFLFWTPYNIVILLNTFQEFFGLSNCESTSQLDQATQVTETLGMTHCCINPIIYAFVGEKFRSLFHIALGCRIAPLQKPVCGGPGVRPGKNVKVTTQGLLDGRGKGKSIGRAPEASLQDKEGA
# [11] = target: C-C chemokine receptor type 5 (Homo sapiens) (UniProt P51681); assay: Inhibition of CCR5
# Chain of C-C chemokine receptor type 5 (Homo sapiens) (P51681 whole entry, looked up): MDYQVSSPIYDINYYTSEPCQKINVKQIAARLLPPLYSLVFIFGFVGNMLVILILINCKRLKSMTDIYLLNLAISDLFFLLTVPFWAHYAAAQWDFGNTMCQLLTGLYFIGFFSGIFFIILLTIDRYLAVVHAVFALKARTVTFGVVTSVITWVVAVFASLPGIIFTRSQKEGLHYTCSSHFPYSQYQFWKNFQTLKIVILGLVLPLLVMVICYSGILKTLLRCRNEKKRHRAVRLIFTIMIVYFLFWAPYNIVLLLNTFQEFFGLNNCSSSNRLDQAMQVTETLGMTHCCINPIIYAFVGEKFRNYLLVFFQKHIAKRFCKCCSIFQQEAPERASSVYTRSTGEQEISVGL
# [12] = target: T3, C-X-C chemokine receptor type 1 (Homo sapiens) (UniProt P25024); assay: Inhibition of CXCR1
# T3 sequence (whole entry): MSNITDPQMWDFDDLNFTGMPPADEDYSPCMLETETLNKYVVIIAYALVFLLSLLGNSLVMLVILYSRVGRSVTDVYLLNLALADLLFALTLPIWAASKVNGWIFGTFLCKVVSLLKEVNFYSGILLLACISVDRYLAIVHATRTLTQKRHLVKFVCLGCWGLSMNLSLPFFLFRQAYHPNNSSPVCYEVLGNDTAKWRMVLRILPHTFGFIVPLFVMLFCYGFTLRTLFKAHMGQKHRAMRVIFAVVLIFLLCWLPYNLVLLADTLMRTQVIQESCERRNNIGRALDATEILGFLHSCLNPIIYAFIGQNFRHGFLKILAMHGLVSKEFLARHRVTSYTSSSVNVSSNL
# [13] = target: T4, C-X-C chemokine receptor type 2 (Homo sapiens) (UniProt P25025); assay: Inhibition of CXCR2
# T4 sequence (whole entry): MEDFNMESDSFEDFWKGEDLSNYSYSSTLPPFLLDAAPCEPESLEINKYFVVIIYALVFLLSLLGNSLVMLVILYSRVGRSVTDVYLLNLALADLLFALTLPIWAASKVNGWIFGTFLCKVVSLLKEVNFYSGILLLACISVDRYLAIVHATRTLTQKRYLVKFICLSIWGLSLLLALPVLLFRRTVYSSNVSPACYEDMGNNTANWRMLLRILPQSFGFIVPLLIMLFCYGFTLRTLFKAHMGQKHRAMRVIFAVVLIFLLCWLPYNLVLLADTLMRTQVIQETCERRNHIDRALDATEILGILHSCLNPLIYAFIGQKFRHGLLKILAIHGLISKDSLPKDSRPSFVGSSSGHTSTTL
# [14] = target: T5, CX3C chemokine receptor 1 (Homo sapiens) (UniProt P49238); assay: Inhibition of CX3CR1
# T5 sequence (whole entry): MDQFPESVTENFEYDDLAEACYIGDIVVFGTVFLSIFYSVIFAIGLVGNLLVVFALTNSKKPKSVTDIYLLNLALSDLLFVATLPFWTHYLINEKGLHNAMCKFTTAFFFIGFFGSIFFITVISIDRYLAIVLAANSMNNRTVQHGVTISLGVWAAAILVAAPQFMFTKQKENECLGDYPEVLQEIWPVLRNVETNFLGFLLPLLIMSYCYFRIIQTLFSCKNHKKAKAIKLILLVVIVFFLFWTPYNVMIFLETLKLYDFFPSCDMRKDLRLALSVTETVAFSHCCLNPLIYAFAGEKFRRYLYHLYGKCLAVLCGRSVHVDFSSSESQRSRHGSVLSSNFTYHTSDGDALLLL
SMILES,IC50 [1],other results
CN(Cc1ccc(Cl)cc1)C(=O)[C@H]1CCCN1C(=O)Nc1ccc(F)cc1,700 nM,–
O=C([C@H]1CCCN1C(=O)Nc1ccc(Cl)cc1)N(CCO)Cc1ccc(Cl)cc1,540 nM,–
CN(Cc1ccc(Cl)cc1)C(=O)[C@H]1CCCN1C(=O)Nc1ccc(Cl)cc1,270 nM,–
Cc1cc(C(F)(F)F)cc(C)c1NC(=O)N1CCC[C@@H]1C(=O)N(C)Cc1ccc(Cl)cc1,11 nM,"remaining at 0.5 h, 1 µM [2]: 84%; remaining at 0.5 h, 1 µM [3]: 74%; AUC(0-inf) [4]: 611 ng·h/mL; Cmax [5]: 195 ng/mL"
O=C([C@H]1CCCN1C(=O)Nc1ccc(Cl)cc1)N(CCO)Cc1cccc(Cl)c1,> 100000 nM,–
Cc1ccc(CN(C)C(=O)[C@H]2CCCN2C(=O)Nc2ccc(Cl)cc2)cc1,5700 nM,–
Cc1cc(C(F)(F)F)ccc1NC(=O)N1CCC[C@@H]1C(=O)N(C)Cc1ccc(Cl)cc1,50 nM,"remaining at 0.5 h, 1 µM [2]: 81%; remaining at 0.5 h, 1 µM [3]: 58%; AUC(0-t) at 6 h [6]: 2590 ng·h/mL; Cmax [5]: 699 ng/mL"
Cc1ccc(NC(=O)N2CCC[C@@H]2C(=O)N(C)Cc2ccc(Cl)cc2)cc1,680 nM,–
CN(Cc1ccc(Cl)cc1)C(=O)C1CCCCN1C(=O)Nc1ccc(C(F)(F)F)cc1 (stereo unspecified),> 28000 nM,–
CN(Cc1ccc(Cl)cc1)C(=O)[C@H]1CCCN1C(=O)Nc1cccc(C(F)(F)F)c1,2950 nM,–
CC(c1ccc(Cl)cc1)N(C)C(=O)[C@H]1CCCN1C(=O)Nc1ccc(Cl)cc1 (stereo partly specified),4700 nM,–
Cc1cc(Cl)ccc1CN(C)C(=O)[C@H]1CCCN1C(=O)Nc1ccc(Cl)cc1,> 100000 nM,–
CN(Cc1ccc(Cl)cc1)C(=O)[C@H]1CCCN1C(=O)Nc1ccc(C(F)(F)F)cc1Cl,120 nM,"remaining at 0.5 h, 1 µM [2]: 68%; remaining at 0.5 h, 1 µM [3]: 73%; AUC(0-t) at 6 h [6]: 2060 ng·h/mL; Cmax [5]: 437 ng/mL"
CCCN(Cc1ccc(Cl)cc1)C(=O)[C@H]1CCCN1C(=O)Nc1ccc(Cl)cc1,3600 nM,–
COc1ccc(CN(C)C(=O)[C@H]2CCCN2C(=O)Nc2ccc(Cl)cc2)cc1,> 77000 nM,–
Cc1cc(CN(C)C(=O)[C@H]2CCCN2C(=O)Nc2ccc(Cl)cc2)ccc1Cl,4000 nM,–
COc1ccc(NC(=O)N2CCC[C@@H]2C(=O)N(C)Cc2ccc(Cl)cc2)cc1,290 nM,–
CN(Cc1ccc(Cl)cc1)C(=O)[C@H]1CCCN1C(=O)Nc1ccc(C#N)cc1,720 nM,–
CN(Cc1ccc(Cl)cc1)C(=O)[C@H]1CCCN1C(=O)Nc1ccc(C(F)(F)F)cc1F,23 nM,"remaining at 0.5 h, 1 µM [2]: 76%; remaining at 0.5 h, 1 µM [3]: 93%; AUC(0-t) at 6 h [6]: 1240 ng·h/mL; Cmax [5]: 291 ng/mL"
CCN(Cc1ccc(Cl)cc1)C(=O)[C@H]1CCCN1C(=O)Nc1ccc(Cl)cc1,270 nM,–
CN(Cc1ccc(F)cc1)C(=O)[C@H]1CCCN1C(=O)Nc1ccc(Cl)cc1,1300 nM,–
CN(Cc1ccc(Cl)cc1)C(=O)[C@H]1CCCN1C(=O)Nc1ccc(C(F)(F)F)cc1,140 nM,"remaining at 0.5 h, 1 µM [2]: 74%; remaining at 0.5 h, 1 µM [3]: 78%; AUC (Rattus norvegicus): 9390 ng·h/mL; Cmax [5]: 834 ng/mL; bioavailability [7]: 45%; half-life [8]: 4.4 h; Activity [9]: inactive; Activity [10]: inactive; Activity [11]: inactive; Activity [12]: inactive; Activity [13]: inactive; Activity [14]: inactive"
O=C([C@H]1CCCN1C(=O)Nc1ccc(Cl)cc1)N(CCO)Cc1ccccc1Cl,43000 nM,–
O=C(NCc1ccc(Cl)cc1)[C@H]1CCCN1C(=O)Nc1ccc(Cl)cc1,> 75000 nM,–
CN(Cc1ccc(Cl)cc1)C(=O)[C@@H]1CCCN1C(=O)Nc1ccc(C(F)(F)F)cc1,> 28000 nM,–
CN(Cc1ccc(C(F)(F)F)cc1)C(=O)[C@H]1CCCN1C(=O)Nc1ccc(Cl)cc1,> 100000 nM,–
CN(Cc1ccc(C#N)cc1)C(=O)[C@H]1CCCN1C(=O)Nc1ccc(Cl)cc1,> 13000 nM,–
CN(Cc1ccc(Cl)cc1)C(=O)[C@H]1CCN1C(=O)Nc1ccc(C(F)(F)F)cc1,> 100000 nM,–

# Reference: ChEMBL document CHEMBL1140942, “Novel pyrrolidine ureas as C-C chemokine receptor 1 (CCR1) antagonists” (J Med Chem, 2009)
